Data set [1] concerns the target T1, ENT1 (Homo sapiens, UniProt Q99808).
T1 sequence (Q99808 1-456): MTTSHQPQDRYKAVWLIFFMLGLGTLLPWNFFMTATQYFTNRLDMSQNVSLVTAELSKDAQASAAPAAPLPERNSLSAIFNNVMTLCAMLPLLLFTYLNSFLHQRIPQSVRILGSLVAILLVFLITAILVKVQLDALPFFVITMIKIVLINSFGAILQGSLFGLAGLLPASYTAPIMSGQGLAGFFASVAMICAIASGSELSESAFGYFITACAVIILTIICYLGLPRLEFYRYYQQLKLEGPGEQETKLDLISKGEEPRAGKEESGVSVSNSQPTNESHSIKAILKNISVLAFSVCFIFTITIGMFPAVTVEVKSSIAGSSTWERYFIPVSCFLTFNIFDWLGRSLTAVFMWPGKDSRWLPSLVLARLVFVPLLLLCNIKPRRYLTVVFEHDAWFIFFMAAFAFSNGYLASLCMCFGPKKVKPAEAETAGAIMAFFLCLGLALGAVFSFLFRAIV
In words: Inhibition of ENT1-mediated [3H]-uridine uptake in HAP1 ENT2-KO cells. It is filed as cell-based. The conditions noted are these: 10 µM TKI; for % inhibition of ENT1 activity (mean ± SD): HAP1-ENT2 KO cells, [3H]-uridine uptake 5 min at 37 °C; for ENT1 inhibitor class / Effect on ENT1 activity (in words): HAP1 ENT2-KO cells.

For data set [2], the target named is T1, ENT1. As to the kind of experiment: Prediction of in vivo ENT1 inhibition. The settings on record: predicted if Imax,u/IC50 ≥ 0.1. The method in brief:
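Unbound peak plasma level (Imax,u) was obtained from literature Cmax and unbound fraction and divided by in vitro ENT1 IC50. Inhibition was predicted when the ratio was ≥ 0.1, following FDA drug-interaction guidance.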

Data set [3] is described as follows: Maximum plasma concentration of TKIs. The class given is in vivo. The settings on record: from Cmax and fu.
Another data set relates to ENT1/ENT2. As to the kind of experiment: Lorlatinib accumulation assay in HAP1 wild-type, ENT1-KO and ENT2-KO cells. The settings on record: 10 µM lorlatinib, ENT1-KO, ENT2-KO cells. The class given is cell-based, human. The method in brief:
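HAP1 wild-type, ENT1-KO and ENT2-KO cells were grown in Iscove's modified Dulbecco's medium with 10% fetal calf serum and penicillin/streptomycin. Cells were exposed to 10 µM test compound for 5 min at 37 °C, without or with 0.1 µM (ENT1) or 100 µM (ENT1/ENT2) NBMPR. They were then washed twice in ice-cold PBS and lysed in distilled water. Lysates underwent acetonitrile extraction, and compound was quantified by LC–MS/MS (C18 column, ESI+).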

For a further data set, the target named is T2, ENT2 (Homo sapiens, UniProt Q14542).
T2 sequence (Q14542 1-456): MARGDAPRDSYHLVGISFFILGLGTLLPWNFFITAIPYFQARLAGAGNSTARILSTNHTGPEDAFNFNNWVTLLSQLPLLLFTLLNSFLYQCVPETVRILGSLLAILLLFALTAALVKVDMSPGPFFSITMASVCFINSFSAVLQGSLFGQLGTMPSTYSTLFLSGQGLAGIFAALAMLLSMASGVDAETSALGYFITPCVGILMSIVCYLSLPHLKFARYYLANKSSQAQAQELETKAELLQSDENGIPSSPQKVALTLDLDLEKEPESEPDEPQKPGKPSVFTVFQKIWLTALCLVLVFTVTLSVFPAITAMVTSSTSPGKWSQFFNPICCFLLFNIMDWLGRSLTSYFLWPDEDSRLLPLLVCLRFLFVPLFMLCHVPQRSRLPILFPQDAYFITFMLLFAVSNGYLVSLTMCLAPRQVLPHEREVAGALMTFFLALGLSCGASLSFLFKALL
As to the kind of experiment: Prediction of in vivo ENT2 inhibition. The conditions noted are these: Imax,u/IC50 greater than 0.1. A digest of the protocol:
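Imax,u from literature Cmax and unbound fraction was divided by ENT2 IC50, using the FDA guidance threshold of 0.1. […] Uptake was counted by scintillation, normalised to protein, and fitted to a four-parameter logistic curve; three independent assays.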

For data set [4] the following is noted: plasma; ref 43-47 (Reference column, one per TKI); cited from earlier work.

SMILES strings stand for the structures.

Regarding `Cc1cc(Nc2ncc(Cl)c(Nc3ccccc3S(=O)(=O)C(C)C)n2)c(OC(C)C)cc1C1CCNCC1` [Ceritinib, ceritinib], on ENT1 [1], the “% inhibition of ENT1 activity (mean ± SD)” value (“% inhibition … (mean ± SD)” below) was 26.3 ± 1.7 %; the ENT1 inhibitor class entry was “weak (decreased ENT1 activity by less than 35% and can thus be considered as weak ENT1 inhibitors)”; the “Effect on ENT1 activity (in words)” value was “only modestly decrease ENT1 activity”.
`C=CC(=O)N1CCC[C@@H](n2nc(-c3ccc(Oc4ccccc4)cc3)c3c(N)ncnc32)C1` [Ibrutinib, ibrutinib]: at ENT1 [1], the “% inhibition … (mean ± SD)” value amounted to 72.7 ± 1.1 % and the ENT1 inhibitor class entry was “potent (inhibit ENT1 by more than 60%)”. Besides, the “Predicted in vivo inhibition” value at ENT1 [2] was “No”. Moreover, the “Imax,u (maximum unbound plasma concentration)” value in data set [3] was determined as 9.56 nM.
`C[C@H]1Oc2cc(cnc2N)-c2c(nn(C)c2C#N)CN(C)C(=O)c2ccc(F)cc21` [Lorlatinib, (10R)-7-amino-12-fluoro-2,10,16-trimethyl-15-oxo-10,15,16,17-tetrahydro-2H-8,4-(metheno)pyrazolo[4,3-h][2,5,11]-benzoxadiazacyclotetradecine-3-carbonitrile]: at ENT1 [1], the “% inhibition … (mean ± SD)” value was found to be 86.6 ± 6.4 % and the ENT1 inhibitor class entry was “potent (inhibit ENT1 by more than 60%)”. For the same compound, on ENT1 [2], the “Predicted in vivo inhibition” value is listed as “Yes”. In data set [3], the “Imax,u (maximum unbound plasma concentration)” value is on record as 485 nM. Moreover, the “Cellular accumulation of lorlatinib” value with ENT1/ENT2 (5 min at 37 °C, without or with 0.1 or 100 µM NBMPR) is “similarly accumulate in HAP1 wild-type, ENT1-KO, and ENT2-KO cells”. In the data set with ENT1/ENT2 (± NBMPR), the “Substrate for ENT1/ENT2” value is reported as “not a substrate for either ENT1 or ENT2”. Besides, on ENT2, the “Predicted in vivo inhibition (in words)” value was “should also be clinically relevant”.
For `CNC(=O)c1cc(Oc2ccc(NC(=O)Nc3ccc(Cl)c(C(F)(F)F)c3)c(F)c2)ccn1` [Regorafenib, regorafenib], the “% inhibition … (mean ± SD)” value at ENT1 [1] is on record as 21.4 ± 2.7 %.
Consider `C1=C/COCc2cc(ccc2OCCN2CCCC2)Nc2nccc(n2)-c2cccc(c2)COC/1` [Pacritinib, 11-(2-pyrrolidin-1-yl-ethoxy)-14,19-dioxa-5,7,26-triaza-tetracyclo[19.3.1.1(2,6).1(8,12)]heptacosa-1(25),2(26),3,5,8,10,12(27),16,21,23-decaene], for which, in data set [4], the “fu (unbound fraction)” value was 0.011. In addition, on ENT1 [1], the “% inhibition … (mean ± SD)” value stood at 61.6 ± 8.1 % and the ENT1 inhibitor class entry is on record as “potent (inhibit ENT1 by more than 60%)”. Further, on ENT1 [2], the “Predicted in vivo inhibition” value was “No”. In addition, in data set [3], the “Imax,u (maximum unbound plasma concentration)” value amounted to 247.5 nM.
`COc1cc(N2CCC(N3CCN(C)CC3)CC2)ccc1Nc1ncc(Cl)c(Nc2ccccc2P(C)(C)=O)n1` [Brigatinib, brigatinib]: at ENT1 [1], the “% inhibition … (mean ± SD)” value came to 52.5 ± 11.1 % and the ENT1 inhibitor class entry is on record as “moderate (inhibit ENT1 activity by more than 35% but less than 60%)”.
For `C[C@@H]1CCN(C(=O)CC#N)C[C@@H]1N(C)c1ncnc2[nH]ccc12` [Tofacitinib, tofacitinib], at ENT1 [1], the “% inhibition … (mean ± SD)” value was 4.8 ± 8.3% and the “Effect on ENT1 activity (in words)” value is given as “failed to significantly alter ENT1 activity”.
`COc1cc2nccc(Oc3ccc(NC(=O)NC4CC4)c(Cl)c3)c2cc1C(N)=O` [Lenvatinib, lenvatinib]: the “fu (unbound fraction)” value in data set [4] is 0.016. For the same compound, on ENT1 [1], the “% inhibition … (mean ± SD)” value was determined as 63.1 ± 5.9 % and the ENT1 inhibitor class result was “potent (inhibit ENT1 by more than 60%)”. Moreover, on ENT1 [2], the “Predicted in vivo inhibition” value is “No”.
On to `CCc1cc2c(cc1N1CCC(N3CCOCC3)CC1)C(C)(C)c1[nH]c3cc(C#N)ccc3c1C2=O` [Alectinib, alectinib], for which, on ENT1 [1], the “% inhibition … (mean ± SD)” value came out at 54.0 ± 4.9 % and the ENT1 inhibitor class entry is reported as “moderate (inhibit ENT1 activity by more than 35% but less than 60%)”.
The matching figures for `CC#CC(=O)N1CCC[C@H]1c1nc(-c2ccc(C(=O)Nc3ccccn3)cc2)c2c(N)nccn12` [Acalabrutinib, acalabrutinib]: 42.6 ± 10.4 % and “moderate (inhibit ENT1 activity by more than 35% but less than 60%)”.
The matching figures for `CN(C)C/C=C/C(=O)Nc1cc2c(Nc3ccc(F)c(Cl)c3)ncnc2cc1O[C@H]1CCOC1` [Afatinib, afatinib]: 54.5 ± 2.4 % and “moderate (inhibit ENT1 activity by more than 35% but less than 60%)”.
Turning to `N#CCC1(n2cc(-c3ncnc4[nH]ccc34)cn2)CN(C2CCN(C(=O)c3ccnc(C(F)(F)F)c3F)CC2)C1` [Itacitinib, itacitinib], on ENT1 [1], the “% inhibition … (mean ± SD)” value is listed as 21.9 ± 13.3 %; the ENT1 inhibitor class result was “weak (decreased ENT1 activity by less than 35% and can thus be considered as weak ENT1 inhibitors)”.
Regarding `C=CC(=O)Nc1cc(Nc2nccc(-c3cn(C)c4ccccc34)n2)c(OC)cc1N(C)CCN(C)C` [Osimertinib, osimertinib], on ENT1 [1], the “% inhibition … (mean ± SD)” value is on record as 32.3 ± 11.3 %; the ENT1 inhibitor class result is “weak (decreased ENT1 activity by less than 35% and can thus be considered as weak ENT1 inhibitors)”.
For `CCN1CCN(Cc2ccc(Nc3ncc(F)c(-c4cc(F)c5nc(C)n(C(C)C)c5c4)n3)nc2)CC1` [Abemaciclib, abemaciclib], on ENT1 [1], the “% inhibition … (mean ± SD)” value is given as 25.0 ± 7.9 %; the ENT1 inhibitor class result was “weak (decreased ENT1 activity by less than 35% and can thus be considered as weak ENT1 inhibitors)”.
Take `COc1cc2ncnc(Nc3ccc(F)c(Cl)c3)c2cc1NC(=O)/C=C/CN1CCCCC1` [Dacomitinib, dacomitinib]: on ENT1 [1], the “% inhibition … (mean ± SD)” value is 43.9 ± 2.3 % and the ENT1 inhibitor class result is given as “moderate (inhibit ENT1 activity by more than 35% but less than 60%)”.
On to `CN1CCN(c2ccc(C(=O)Nc3n[nH]c4ccc(Cc5cc(F)cc(F)c5)cc34)c(NC3CCOCC3)c2)CC1` [Entrectinib, entrectinib], for which, at ENT1 [1], the “% inhibition … (mean ± SD)” value stood at 22.9 ± 5.2 %.
On to `CN(C)C(=O)c1cc2cnc(Nc3ccc(N4CCNCC4)cn3)nc2n1C1CCCC1` [Ribociclib, ribociclib], for which, at ENT1 [1], the “% inhibition … (mean ± SD)” value is given as 17.8 ± 10.2% and the “Effect on ENT1 activity (in words)” value is given as “failed to significantly alter ENT1 activity”.
Regarding `C[C@@H](Oc1cc(-c2cnn(C3CCNCC3)c2)cnc1N)c1c(Cl)ccc(F)c1Cl` [Crizotinib, crizotinib], at ENT1 [1], the “% inhibition … (mean ± SD)” value is 34.7 ± 2.7 %; the ENT1 inhibitor class result is “weak (decreased ENT1 activity by less than 35% and can thus be considered as weak ENT1 inhibitors)”; the “Effect on ENT1 activity (in words)” value is recorded as “only modestly decrease ENT1 activity”.
`CCCS(=O)(=O)Nc1ccc(F)c(C(=O)c2c[nH]c3ncc(-c4ccc(Cl)cc4)cc23)c1F` [Vemurafenib, vemurafenib]: on ENT1 [1], the “% inhibition … (mean ± SD)” value is 27.3 ± 10.9 %; the ENT1 inhibitor class result is “weak (decreased ENT1 activity by less than 35% and can thus be considered as weak ENT1 inhibitors)”.
For the compound `COc1cc2nccc(Oc3ccc(NC(=O)C4(C(=O)Nc5ccc(F)cc5)CC4)cc3)c2cc1OC` [Cabozantinib, cabozantinib], at ENT1 [1], the “% inhibition … (mean ± SD)” value is on record as 48.8 ± 2.5 % and the ENT1 inhibitor class result is recorded as “moderate (inhibit ENT1 activity by more than 35% but less than 60%)”.
Take `CCOc1cc2ncc(C#N)c(Nc3ccc(OCc4ccccn4)c(Cl)c3)c2cc1NC(=O)/C=C/CN(C)C` [Neratinib, neratinib]: in data set [4], the “fu (unbound fraction)” value was 0.01. Further, at ENT1 [1], the “% inhibition … (mean ± SD)” value came out at 61.0 ± 8.5 % and the ENT1 inhibitor class entry is on record as “potent (inhibit ENT1 by more than 60%)”. Moreover, the “Predicted in vivo inhibition” value at ENT1 [2] is on record as “No”. In addition, in data set [3], the “Imax,u (maximum unbound plasma concentration)” value was 1.46 nM.
For `COC(=O)c1ccc2c(c1)NC(=O)/C2=C(\Nc1ccc(N(C)C(=O)CN2CCN(C)CC2)cc1)c1ccccc1` [Nintedanib, nintedanib], the “% inhibition … (mean ± SD)” value on ENT1 [1] is given as 46.9 ± 9.6 %.
